Experimental findings from ChEMBL document CHEMBL4007409, “Design and Synthesis of Novel and Selective Phosphodiesterase 2 (PDE2a) Inhibitors for the Treatment of Memory Disorders” (J Med Chem, 2017) are described below.

Values after ≈ are worked out from the molar mass of the structure shown.

Data set [1] in a line: Intrinsic clearance in rat liver microsomes at 1 uM measured up to 30 mins in presence of NADPH by HPLC analysis. The format is ADME, microsome. Particulars: read-out: CLH. The method in brief: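 Compound at 1 µM final was incubated with human or rat liver microsomes (0.5 mg protein/mL) in Tris buffer at 37 °C, started with NADPH (2 mM). Samples were quenched in cold ACN with indomethacin internal standard at 0, 5, 15 and 30 min (RLM) or 0, 15, 30 and 60 min (HLM) and analysed by HPLC. CLint = first-order degradation rate constant / microsomal protein concentration.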
Background: Microsomes from liver hold many membrane-bound enzymes, among them those of drug oxidation.

A short description of data set [2]: Solubility of the compound. It is filed as physicochemical.
For a further data set, the system named is Rattus norvegicus. The data set can be described thus: Clearance in Sprague-Dawley rat plasma at 1 mg/kg, iv administered as single dose by LC-MS/MS analysis relative to hepatic blood flow. The format is ADME, organism-based. Particulars: in vivo.
The nature of data set [3]: Volume of distribution at steady state in Sprague-Dawley rat plasma at 1 mg/kg, iv administered as single dose by LC-MS/MS analysis. It is filed as ADME, organism-based. Particulars: read-out: Vdss. The method in brief:
(§1)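 Male SD rats (200-250 g), not fasted, n=3, given a single 1 mg/kg IV dose in NMP:PEG400:water (5:35:65) via jugular/femoral vein catheters. Blood was taken from pre-dose to 24 h (0.033–24 h). Plasma was protein-precipitated with acetonitrile containing internal standard and quantified by LC-MS/MS against 0.5–2000 ng/mL standards.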

The nature of data set [4]: Cmax in Sprague-Dawley rat plasma at 1 mg/kg, po administered as single dose by LC-MS/MS analysis. Set-up: dose 1 mg/kg, route oral. It is filed as ADME, organism-based. The method in brief:
(§2)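 Non-fasted male SD rats (200-250 g, n=3) received a single oral 1 mg/kg dose in NMP:PEG400:water (5:35:65). Femoral-vein blood was sampled pre-dose and at 0.25–24 h. Plasma was extracted with acetonitrile plus internal standard and analysed by LC-MS/MS over a 0.5–2000 ng/mL calibration range.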

A further data set concerns Cerebrospinal fluid. The data set can be described thus: Drug uptake in Sprague-Dawley rat cerebrospinal fluid at 1 mg/kg, po administered as single dose by LC-MS/MS analysis. The format is ADME, organism-based. Particulars: in vivo, read-out: Drug uptake. The method, boiled down:
(§3)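 Male SD rats got a single 1 mg/kg oral dose in NMP:PEG400:water (5:35:65). Total brain, CSF and plasma levels were then measured.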

For the next data set, the system named is Plasma. Nature of the data set: Drug uptake in Sprague-Dawley rat plasma at 1 mg/kg, po administered as single dose by LC-MS/MS analysis. Particulars: read-out: Cp, in vivo. It is filed as ADME, organism-based. The method, boiled down: as §3
Data set [5] in a line: Elimination half life in Sprague-Dawley rat plasma at 1 mg/kg, iv administered as single dose by LC-MS/MS analysis. Particulars: read-out: beta t1/2 (converted). It is filed as ADME, organism-based. The method, boiled down: as §1
Data set [6] in a line: Oral bioavailability in Sprague-Dawley rat plasma at 1 mg/kg administered as single dose by LC-MS/MS analysis. The format is ADME, organism-based. The method in brief:
as §2

The nature of data set [7]: AUC (infinity) in Sprague-Dawley rat plasma at 1 mg/kg, po administered as single dose by LC-MS/MS analysis. The format is ADME, organism-based. Also noted: dose 1 mg/kg, time infinity, route oral. The method, boiled down: as §2
In another data set the test system is Brain. Nature of the data set: Drug uptake in Sprague-Dawley rat brain at 1 mg/kg, po administered as single dose by LC-MS/MS analysis. The note with it: in vivo, read-out: Drug uptake. It is filed as ADME, organism-based. The method, boiled down: as §3
Data set [8] in a line: AUC (0 to infinity) in Sprague-Dawley rat plasma at 1 mg/kg, iv administered as single dose by LC-MS/MS analysis. Also noted: dose 1 mg/kg, time infinity, route intravenous. The format is ADME, organism-based. The method, boiled down: as §1
Data set [9] can be described thus: Tmax in Sprague-Dawley rat plasma at 1 mg/kg, po administered as single dose by LC-MS/MS analysis. The format is ADME, organism-based. The method, boiled down: as §2
Data set [10] in a line: Clearance in Sprague-Dawley rat plasma at 1 mg/kg, iv administered as single dose by LC-MS/MS analysis. The format is ADME, organism-based. The method in brief:
as §1

Consider `Cc1cc(N2CCCC(C(=O)Nc3ccc4c(c3)CCC4)C2)n2ncnc2n1` (centres undefined), for which, in data set [1], the microsomal CLint at 1 µM was 67.9 µL/min/mg. Besides, in [2], the solubility stood at 49 µg/mL (≈ 130 µM).

Consider `Cc1cc([C@@H]2CN(C(=O)c3cc(C)c(F)c(F)c3)CC(F)(F)C2)n2ncnc2n1`, for which the microsomal CLint at 1 µM in [1] was found to be 52.2 µL/min/mg.

As for `O=C(Nc1ccc2c(c1)CCC2)C1CCCN(c2ccnc3ncnn23)C1` (centres undefined), the microsomal CLint at 1 µM in [1] came out at 76.2 µL/min/mg. In data set [2], this compound displayed a solubility of 47 µg/mL (≈ 130 µM).

Take `Cc1cc([C@H]2CN(C(=O)c3ccc(F)c(Br)c3)CC(F)(F)C2)n2ncnc2n1`: the microsomal CLint at 1 µM in data set [1] was determined as 17.3 µL/min/mg.

On to `Cc1cc(C2CCCN(C(=O)c3ccc(F)c(C)c3)C2)n2ncnc2n1` (centres undefined), for which the microsomal CLint at 1 µM in data set [1] worked out at 33.5 µL/min/mg. Besides, in data set [2], the concentration in solution (solubility) came to 35 µg/mL (≈ 99 µM).

For the compound `COc1ccc(C(=O)N2CCCC(c3cc(C)nc4ncnn34)C2)cc1C` (centres undefined), the microsomal CLint at 1 µM in [1] turned out to be 30.2 µL/min/mg. The compound also came in with a solubility in data set [2] of 36 µg/mL (≈ 98.5 µM).

Take `Cc1cc(N2CCCC(C(=O)Nc3ccc4ccccc4c3)C2)n2ncnc2n1` (centres undefined): in data set [1], the microsomal CLint at 1 µM came out at 53.4 µL/min/mg. Besides, in [2], the concentration in solution (solubility) was 13 µg/mL (≈ 33.6 µM).

In the data set on Rattus norvegicus, `Cc1cc([C@@H]2CN(C(=O)c3ccc(F)c(Br)c3)CC(F)(F)C2)n2ncnc2n1` yielded a CL of 50%. Also, the Vd in data set [3] came out at 0.98 L/kg. Also, the highest level in data set [4] (Cmax) was 201 ng/mL. Further, the microsomal CLint at 1 µM in data set [1] was 25.7 µL/min/mg. Besides, the values for the concentration in the data set on Cerebrospinal fluid, with Plasma and in the data set with Brain were 15 nM, 204 nM and 66 nM, respectively. Moreover, the half-life in [5] was 60.6 min. Besides, the bioavailability in data set [6] came out at 87%. For the same compound, the AUC(0-inf) stood at 442 ng·h/mL in data set [7] and 508 ng·h/mL in data set [8]. Also, the Tmax in data set [9] was found to be 40.2 min. Besides, the clearance in [10] was 32.8 mL/min/kg.

For `Cc1cc([C@H]2CCCN(C(=O)c3ccc4ccccc4c3)C2)n2ncnc2n1`, in [1], the microsomal CLint at 1 µM was 124 µL/min/mg. Besides, the concentration in solution in [2] (solubility) came to 37 µg/mL (≈ 99.6 µM).

In the case of `Cc1cc([C@@H]2CN(C(=O)c3ccc(F)c(C4CC4)c3)CC(F)(F)C2)n2ncnc2n1`, the microsomal CLint at 1 µM in [1] came out at 162 µL/min/mg.

Take `O=C(Nc1ccc2c(c1)CCC2)C1CCCN(c2cc(C(F)(F)F)nc3ncnn23)C1` (centres undefined): the microsomal CLint at 1 µM in data set [1] was 94.1 µL/min/mg. In addition, in data set [2], the solubility came to 29 µg/mL (≈ 67.4 µM).

With `Cc1cc(C2CCCN(C(=O)c3ccc4c(c3)OCC4)C2)n2ncnc2n1` (centres undefined), in data set [1], the microsomal CLint at 1 µM came out at 21.7 µL/min/mg. This compound came in with a solubility in data set [2] of 36 µg/mL (≈ 99.1 µM).

As for `Cc1cc(C2CCCN(C(=O)c3ccc4ncccc4c3)C2)n2ncnc2n1` (centres undefined), the microsomal CLint at 1 µM in data set [1] turned out to be 6.3 µL/min/mg. The compound further had a solubility in data set [2] of 47 µg/mL (≈ 126 µM).

For `Cc1cc(C2CCCN(C(=O)c3ccc4c(c3)CCC4)C2)n2ncnc2n1` (centres undefined), the microsomal CLint at 1 µM in data set [1] came to 83.9 µL/min/mg. This compound yielded a solubility in data set [2] of 47 µg/mL (≈ 130 µM).

`Cc1cc([C@@H]2CCCN(C(=O)c3ccc4ccccc4c3)C2)n2ncnc2n1`: in data set [1], the microsomal CLint at 1 µM worked out at 41.4 µL/min/mg. This compound also showed a solubility in [2] of 37 µg/mL (≈ 99.6 µM).

Take `COc1cc(Cl)ccc1NC(=O)C1CCCN(c2cc(C)nc3ncnn23)C1` (centres undefined): the microsomal CLint at 1 µM in data set [1] came to 78.9 µL/min/mg. Moreover, in data set [2], the solubility was determined as 45 µg/mL (≈ 112 µM).

For the compound `Cc1cc(C2CCCN(C(=O)c3ccc4ccccc4c3)C2)n2ncnc2n1` (racemic), the microsomal CLint at 1 µM in [1] is 85.6 µL/min/mg. The same compound had a solubility in data set [2] of 37 µg/mL (≈ 99.6 µM).

For `COc1ccc(C(=O)N2CC(c3cc(C)nc4ncnn34)CC(F)(F)C2)cc1C` (racemic), the microsomal CLint at 1 µM in data set [1] was determined as 67.7 µL/min/mg.

Consider `Cc1cc(C2CN(C(=O)c3ccc4ccccc4c3)CC(F)(F)C2)n2ncnc2n1` (racemic), for which the microsomal CLint at 1 µM in [1] turned out to be 78.8 µL/min/mg.

The solubility is the dissolved amount per volume that the medium holds. Lower therefore signals a poorly soluble substance. One may read the Cmax as the peak of the concentration-time curve. What is called bioavailability is the share of a dose that reaches the circulation, judged against a reference dose that is usually intravenous. Lower therefore signals little systemic uptake. As usually defined, the AUC(0-inf) is the area under the concentration-time curve extrapolated to infinity. A low value points to less exposure. The term Tmax denotes the time from dosing to the highest level. One may read the clearance as the volume of plasma or blood freed of the substance per unit of time. Higher therefore signals efficient removal.
